Source: ChEMBL document CHEMBL2321661, “Synthesis and biological evaluation of 5-nitropyrimidine analogs with azabicyclic substituents as GPR119 agonists” (Bioorg Med Chem Lett, 2013)

Experiments:
[1] = target: T1, Glucose-dependent insulinotropic receptor (Homo sapiens, UniProt Q8TDV5); experiment: Agonist activity at human GPR119 transfected in HEK293 cells assessed as concentration for 50 % cAMP stimulation of oleylethanolamine; format: functional, cell-based
T1 sequence (Q8TDV5 whole entry): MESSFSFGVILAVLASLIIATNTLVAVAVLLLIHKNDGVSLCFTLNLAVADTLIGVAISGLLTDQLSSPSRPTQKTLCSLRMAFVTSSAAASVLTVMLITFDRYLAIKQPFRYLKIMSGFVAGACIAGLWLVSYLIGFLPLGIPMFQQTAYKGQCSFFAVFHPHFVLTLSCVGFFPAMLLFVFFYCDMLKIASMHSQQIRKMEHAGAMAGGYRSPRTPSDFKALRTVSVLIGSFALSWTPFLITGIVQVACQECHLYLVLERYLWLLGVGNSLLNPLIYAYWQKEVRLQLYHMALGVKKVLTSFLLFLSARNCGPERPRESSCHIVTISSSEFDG
Summary of the method: (§1)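 HEK293 cells seeded at 4 × 10³ cells/well and grown 24 h, then transiently transfected with a human GPR119 expression plasmid by lipofection. After 24 h, compounds were applied in KRBH buffer with 0.1% BSA and IBMX for 60 min at 37 °C. Cells were lysed 10 min at room temperature (phosphate/KF/Triton, pH 7.0), and cAMP was read by HTRF.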

[2] = target: T2, Glucose-dependent insulinotropic receptor (Homo sapiens) (UniProt Q8TDV5); experiment: Agonist activity at human GPR119 transfected in HEK293 cells assessed as cAMP stimulation relative to maximal effect of oleylethanolamine; format: functional, cell-based; summary of the method: as §1
T2 sequence (whole entry): T1 sequence (Q8TDV5 whole entry)

EC50 [1] | Emax [2] | Compound
14.5 nM |  | CC(C)(C)OC(=O)N1[C@@H]2CC[C@H]1C[C@@H](Oc1ncnc(Nc3ccc(S(C)(=O)=O)cc3)c1[N+](=O)[O-])C2 (stereo in doubt; 13) [listing 1 of 2 here]
1.5 nM | 99% | CC(C)(C)OC(=O)N1[C@@H]2CC[C@H]1C[C@H](Nc1ncnc(Nc3ccc(S(C)(=O)=O)cc3F)c1[N+](=O)[O-])C2
> 10000 nM | 41% | CC(C)(C)OC(=O)N1[C@@H]2CC[C@H]1C[C@@H](CNc1ncnc(Nc3ccc(S(C)(=O)=O)cc3)c1[N+](=O)[O-])C2
 | 99% | CC(C)(C)OC(=O)N1[C@@H]2CC[C@H]1C[C@@H](Oc1ncnc(Nc3ccc(S(C)(=O)=O)cc3)c1[N+](=O)[O-])C2 (stereo in doubt; 11) [listing 1 of 2 here]
11.5 nM | 139% | CC(C)(C)OC(=O)N1[C@@H]2CC[C@H]1C[C@H](Nc1ncnc(Nc3ccc(S(C)(=O)=O)cc3)c1[N+](=O)[O-])C2
1.5 nM |  | CC(C)(C)OC(=O)N1[C@@H]2CC[C@H]1C[C@@H](Oc1ncnc(Nc3ccc(S(C)(=O)=O)cc3F)c1[N+](=O)[O-])C2 (stereo in doubt; 12) [listing 1 of 2 here]
1.4 nM |  | CC(C)(C)OC(=O)N1[C@@H]2CC[C@H]1C[C@@H](Oc1ncnc(Nc3ccc(S(C)(=O)=O)cc3F)c1[N+](=O)[O-])C2 (stereo in doubt; 14) [listing 1 of 2 here]
 | 100% | CCCCCCCC/C=C\CCCCCCCC(=O)NCCO
4.9 nM |  | CC(C)(C)OC(=O)N1[C@@H]2CC[C@H]1C[C@@H](Oc1ncnc(Nc3ccc(S(C)(=O)=O)cc3)c1[N+](=O)[O-])C2 (stereo in doubt; 11) [listing 2 of 2 here]
 | 116% | CC(C)(C)OC(=O)N1[C@@H]2CC[C@H]1C[C@@H](Oc1ncnc(Nc3ccc(S(C)(=O)=O)cc3F)c1[N+](=O)[O-])C2 (stereo in doubt; 12) [listing 2 of 2 here]
 | 65% | CC(C)(C)OC(=O)N1[C@@H]2CC[C@H]1C[C@@H](Oc1ncnc(Nc3ccc(S(C)(=O)=O)cc3F)c1[N+](=O)[O-])C2 (stereo in doubt; 14) [listing 2 of 2 here]
 | 69% | CC(C)(C)OC(=O)N1[C@@H]2CC[C@H]1C[C@@H](Oc1ncnc(Nc3ccc(S(C)(=O)=O)cc3)c1[N+](=O)[O-])C2 (stereo in doubt; 13) [listing 2 of 2 here]
6.7 nM | 53% | CC(C)(C)OC(=O)N1[C@@H]2CC[C@H]1C[C@@H](CNc1ncnc(Nc3ccc(S(C)(=O)=O)cc3F)c1[N+](=O)[O-])C2
